Experimental findings from ChEMBL document CHEMBL4433206, “Novel Lysine-Based Thioureas as Mechanism-Based Inhibitors of Sirtuin 2 (SIRT2) with Anticancer Activity in a Colorectal Cancer Murine Model” (J Med Chem, 2019) are described below.

In series [1] the test system is MDA-MB-231. Put plainly: Growth inhibition of human MDA-MB-231 cells after 72 hrs by CellTiter-Blue assay. The following applies: MDA-MB-231, 72 h. The series is classed as functional.
Series [2] is described as follows: Cytotoxicity against human HME1 cells after 72 hrs by CellTiter-Blue assay. The series is classed as cell-based. The essentials:
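Cells were seeded per well (HCT116 1000; MDA-MB-231, MDA-MB-468, NCI-H23, A549, SW948 2000; MCF7, BxPC-3, HME1 3000) and left 20 h at 37 °C. Inhibitor was added at 1–100 μM final for 72 h at 37 °C. CellTiter-Blue was then added for 4 h, and fluorescence was read at ex 560/em 590 nm.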
(In general: Alamar Blue is a resazurin reagent that responds to reducing activity.)

Series [3] relates to BXPC-3. Description: Growth inhibition of human BxPC3 cells after 72 hrs by CellTiter-Blue assay. The class given is functional. The following applies: BXPC-3, 72 h.
The subject of series [4] is MDA-MB-468. Put plainly: Growth inhibition of human MDA-MB-468 cells after 72 hrs by CellTiter-Blue assay. The series is classed as functional. The following applies: MDA-MB-468, 72 h.
In series [5] the test system is NCI-H23. Description: Growth inhibition of human NCI-H23 cells after 72 hrs by CellTiter-Blue assay. The series is classed as functional. The following applies: NCI-H23, 72 h.
For series [6], the system named is MDA-MB-231. Description: Potency index, ratio of TM GI50 to compound GI50 for growth inhibition of human MDA-MB-231 cells. The series is classed as functional.
Series [7] concerns HCT-116. Put plainly: Potency index, ratio of TM GI50 to compound GI50 for growth inhibition of human HCT116 cells. The class given is functional.
For series [8], the system named is MCF7. Description: Potency index, ratio of TM GI50 to compound GI50 for growth inhibition of human MCF7 cells. The class given is functional.
Series [9] concerns SW948. Put plainly: Growth inhibition of human SW948 cells after 72 hrs by CellTiter-Blue assay. The series is classed as functional. The following applies: SW948, 72 h.
The subject of series [10] is A549. Put plainly: Potency index, ratio of TM GI50 to compound GI50 for growth inhibition of human A549 cells. The series is classed as functional.
For series [11], the target named is T1, NAD-dependent protein deacetylase sirtuin-3, mitochondrial (Homo sapiens, UniProt Q9NTG7).
T1 sequence (Q9NTG7 whole entry): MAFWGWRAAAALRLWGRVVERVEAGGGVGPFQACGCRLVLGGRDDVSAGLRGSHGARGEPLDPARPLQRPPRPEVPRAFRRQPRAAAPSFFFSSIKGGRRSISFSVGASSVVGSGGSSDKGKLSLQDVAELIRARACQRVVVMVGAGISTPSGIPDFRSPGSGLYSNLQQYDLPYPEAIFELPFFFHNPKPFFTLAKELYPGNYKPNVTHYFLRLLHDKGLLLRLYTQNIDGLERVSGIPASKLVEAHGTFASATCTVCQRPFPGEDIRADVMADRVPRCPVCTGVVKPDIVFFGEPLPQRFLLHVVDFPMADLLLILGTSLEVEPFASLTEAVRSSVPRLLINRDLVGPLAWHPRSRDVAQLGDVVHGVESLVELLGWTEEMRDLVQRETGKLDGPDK
Put plainly: Inhibition of human SIRT3 assessed as reduction in deacetylase activity using acetylated H3K9 as substrate preincubated for 15 mins followed by substrate addition and measured after 15 mins by UV-HPLC analysis.

In series [12] the test system is HCT-116. Put plainly: Inhibition of anchorage-independent cell growth in human HCT116 cells assessed as reduction in colony formation incubated for 5 days followed by compound re-addition and measured after 9 to 11 days by nitro blue tetrazolium chloride-based soft agar colony formation assay. The series is classed as functional. The essentials:
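HCT116 cells were mixed at 500 cells/mL into 0.3% agar growth layer over a 0.6% agar base layer (McCoy's medium, 10% calf serum). Both layers held inhibitor at 2.5–50 μM final. Wells were run in triplicate at 37 °C. Inhibitor-containing growth layer was added again at day 5. At 9–11 days, nitro blue tetrazolium was added overnight and colonies were imaged and counted.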

For series [13], the target named is T2, NAD-dependent protein deacetylase sirtuin-1 (Homo sapiens) (UniProt Q96EB6).
T2 sequence (whole entry): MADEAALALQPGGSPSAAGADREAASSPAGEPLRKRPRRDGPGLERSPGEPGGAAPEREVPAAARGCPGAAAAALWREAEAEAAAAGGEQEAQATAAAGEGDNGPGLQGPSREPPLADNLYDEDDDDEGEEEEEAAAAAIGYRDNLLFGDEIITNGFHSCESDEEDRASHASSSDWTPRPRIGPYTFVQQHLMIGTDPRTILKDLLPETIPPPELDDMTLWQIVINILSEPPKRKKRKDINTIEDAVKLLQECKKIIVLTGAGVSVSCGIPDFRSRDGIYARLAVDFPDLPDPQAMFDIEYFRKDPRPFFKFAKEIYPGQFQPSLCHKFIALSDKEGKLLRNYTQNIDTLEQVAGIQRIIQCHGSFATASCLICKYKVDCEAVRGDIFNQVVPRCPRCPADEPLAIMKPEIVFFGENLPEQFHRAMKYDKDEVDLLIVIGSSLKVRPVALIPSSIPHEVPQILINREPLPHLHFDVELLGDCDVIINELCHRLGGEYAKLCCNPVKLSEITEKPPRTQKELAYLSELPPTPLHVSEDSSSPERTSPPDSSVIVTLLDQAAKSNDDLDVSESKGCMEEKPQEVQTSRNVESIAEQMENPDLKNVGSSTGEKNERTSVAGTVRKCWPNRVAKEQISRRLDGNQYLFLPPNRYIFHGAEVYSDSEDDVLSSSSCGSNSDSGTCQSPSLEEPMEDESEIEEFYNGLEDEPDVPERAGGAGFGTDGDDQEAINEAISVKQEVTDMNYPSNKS
Description: Inhibition of SIRT1 in Trichostatin A treated human HCT116 cells assessed as increase in acetylated p53 K382 level at 10 to 50 uM after 6 hrs by Western blot analysis. The gist of the method: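 HCT116 cells were seeded at 400 000 per well, grown 24 h, then cotreated with 400 nM TSA and inhibitor (25 μM, or 10–50 μM) for 6 h at 37 °C. Cells were lysed in 4% SDS buffer, pH 7.4. 50 μg of lysate was resolved by 12% SDS-PAGE and blotted for acetyl-p53 K382 antibody, with β-actin as loading control. Detection was by ECL.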
On the technique in general: In western blotting, separated proteins are transferred to a membrane and probed.

Series [14] deals with CCD-841CoN. Put plainly: Growth inhibition of human CCD-841-CoN cells after 72 hrs by CellTiter-Blue assay. The class given is cell-based. The essentials: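 3000 cells/well seeded, 20 h at 37 °C. Inhibitor added at final 1–100 μM, then 72 h at 37 °C. Viability read by CellTiter-Blue after 4 h at 37 °C, fluorescence 560 nm excitation/590 nm emission. GI50 derived.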
The subject of series [15] is HCT-116. Put plainly: Antitumor activity against human HCT116 cells harboring KRAS G13D mutant xenografted in NSG mouse assessed as tumor growth inhibition by measuring reduction in tumor weight at 25 mg/kg, ip administered daily for 12 days and measured post-last dose. The series is classed as functional, organism-based. The gist of the method: (§1)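 NSG mice, female and male, about 4–8 weeks old, were implanted with 1 × 10⁶ HCT116 cells on both sides of the abdomen. Tumours grew 3–5 days until visible. Compound was given ip daily for 12 days in vehicle containing 10% DMSO and 10% Kolliphor EL (dosing solution 10 mg/mL); control mice received vehicle. Tumour volume was measured daily; tumours were excised and weighed on the last day. Unpaired two-tailed t-test.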
In general terms: Xenograft models place foreign cells or tissue in a host animal.

Series [16] relates to HCT-116. Description: Antitumor activity against human HCT116 cells harboring KRAS G13D mutant xenografted in NSG mouse assessed as tumor growth inhibition by measuring reduction in tumor volume at 25 mg/kg, ip administered daily for 12 days and measured daily during compound dosing. The class given is functional, organism-based. The essentials:
as §1

The source made the active and inactive calls. No cut-off for these calls is given here.

`CCCCCCCCCCNC(=S)NCCCC[C@H](NC(=O)OCc1ccccc1)C(=O)Nc1ccccc1`: the GI50 – broadly, the concentration that inhibits growth by half – in [1] stood at 14.8 µM; in [3] it was 24.3 µM; in [4], 13.4 µM; in series [5], 15.6 µM; in [9], 12.8 µM; in series [12], 7 µM. In addition, in [14], the GI50 was determined as 47.4 µM. Moreover, the Activity entry in series [2] is “Non-Toxic”. For the same compound, the RatioGI50 in series [6], in [7], in series [8] and in [10] was 2 throughout. Further, in [11], the IC50 – broadly, the concentration that inhibits the measured activity by half – is > 200 µM. For the same compound, the inhibition result in series [13] is “inactive”.
`CCCCCCCCNC(=S)NCCCC[C@H](NC(=O)OCc1ccccc1)C(=O)Nc1ccccc1`: the GI50 in [1] stood at 27.2 µM; in series [3], 72.4 µM; in [4], 26.1 µM; in [5], 35.8 µM; in [9] it was 30 µM; in series [12], 7.4 µM. Besides, the Activity result in series [2] is recorded as “Non-Toxic”. The TGI entry in series [15] and in series [16] was “inactive” throughout. Also, in series [13], the inhibition entry is “inactive”.
